The source of these data is ChEMBL document CHEMBL3792273, “Synthesis and pharmacological evaluation of mono-arylimidamides as antileishmanial agents” (Bioorg Med Chem Lett, 2016).

Data set [1] in a line: Selectivity index, ratio of IC50 for cytotoxic activity against mouse J774 cells to IC50 for antileishmanial activity against Leishmania amazonensis amastigotes. Type of data set: toxicity, cell-based. The conditions noted are these: read-out: Ratio IC50.
Data set [2] can be described thus: Selectivity index, ratio of IC50 for cytotoxic activity against mouse J774 cells to IC50 for antileishmanial activity against Leishmania donovani. The conditions noted are these: read-out: Ratio IC50. It is filed as toxicity, cell-based.
For another data set, the system named is Mus musculus. As to the kind of experiment: Toxicity in BALB/c mouse assessed as drug tolerance at 30 mg/kg/day, ip for 5 days. It is filed as organism-based. The conditions noted are these: in vivo, 120 h. Put shortly:
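Compound was dissolved in water and injected i.p. into healthy, uninfected BALB/c mice at 30 mg/kg/day once daily for 5 consecutive days to assess in vivo tolerability.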

The nature of data set [3]: Drug level in BALB/c mouse plasma at 40 mg/kg, po administered as single dose after 1 hr. Type of data set: ADME, organism-based. Put shortly: (§1)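 Mice received a single oral dose of 100 μmol/kg (40 mg/kg). Compound levels in plasma, liver, spleen and kidney were measured at 1, 2 and 24 h post-dose and reported as concentrations. Values are means ± standard errors of triplicate determinations.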

A short description of data set [4]: Drug level in BALB/c mouse spleen at 40 mg/kg, po administered as single dose after 24 hrs. Type of data set: ADME, organism-based. The conditions noted are these: read-out: Drug uptake. Put shortly: as §1
A short description of data set [5]: Drug level in BALB/c mouse liver at 40 mg/kg, po administered as single dose after 24 hrs. It is filed as ADME, organism-based. The conditions noted are these: read-out: Drug uptake. Put shortly:
as §1

Data set [6] in a line: Drug level in BALB/c mouse liver at 40 mg/kg, po administered as single dose after 1 hr. The conditions noted are these: read-out: Drug uptake. It is filed as ADME, organism-based. Put shortly: as §1
For data set [7], the system named is Leishmania amazonensis. As to the kind of experiment: Antileishmanial activity against beta-lactamase expressing Leishmania amazonensis amastigotes overnight infected in CD1 mouse macrophages incubated for 72 hrs by nitrocefin dye based assay in presence of posaconazole. Type of data set: functional, organism-based.
The nature of data set [8]: Drug level in BALB/c mouse plasma at 40 mg/kg, po administered as single dose after 24 hrs. Type of data set: ADME, organism-based. Put shortly:
as §1

The nature of data set [9]: Drug level in BALB/c mouse spleen at 40 mg/kg, po administered as single dose after 1 hr. The conditions noted are these: read-out: Drug uptake. It is filed as ADME, organism-based. Put shortly: as §1
The test system of data set [10] is Leishmania amazonensis. Briefly: Antileishmanial activity against Leishmania amazonensis infected in mouse peritoneal macrophages after 72 hrs using 2 hrs parasite exposed mouse peritoneal macrophages.

On to `CC(C)Oc1cc(NC(=N)c2ncccn2)ccc1-c1ccc(-c2ccccc2)o1`, for which the selectivity ratio in [1] came out at 18; in [2] it was 27.

For the compound `CC(C)Oc1cc(NC(=N)c2ccccn2)ccc1-c1ccc(-c2ccco2)o1.Cl`, the selectivity ratio in data set [1] and in data set [2] was no less than 25 throughout. Besides, the Activity entry in the data set on Mus musculus was “Non-toxic”.

For the compound `CC(C)Oc1cc(NC(=N)c2ccccn2)ccc1-c1cnc(-c2ccccc2)o1`, the selectivity ratio in [1] stood at 41; in data set [2], 24.

On to `CS(=O)(=O)O.N=C(Nc1ccc(-c2ccc(-c3ccccc3)o2)c(OC2CCCC2)c1)c1ccccn1`, for which the selectivity ratio in data set [1] and in data set [2] was no less than 25 throughout. Besides, the Activity result with Mus musculus is on record as “Non-toxic”.

Regarding `CC(C)Oc1cc(NC(=N)c2ccccn2)ccc1-c1ccc(-c2ccccc2)s1`, the results for the selectivity ratio in data set [1] and in data set [2] were 3 and 3.1, respectively.

Turning to `CC(C)Oc1cc(NC(=N)c2ccccn2)ccc1-c1ccc(-c2ccccc2)o1.CS(=O)(=O)O`, the figures for the concentration at 1 h in data set [3], in data set [6] and in [9] were 1900 nM, 12600 nM and 4700 nM, respectively. The concentration at 24 h in [4] came to 600 nM; in [5], 600 nM; in [8] it was 140 nM. Further, the selectivity ratio in data set [1] and in data set [2] was no less than 25 each time. Moreover, the IC50 with Leishmania amazonensis [7] is 55 nM. Also, in the data set with Mus musculus, the Activity result is reported as “Non-toxic”.

The compound `CC[C@@H]([C@H](C)O)n1ncn(-c2ccc(N3CCN(c4ccc(OC[C@@H]5CO[C@@](Cn6cncn6)(c6ccc(F)cc6F)C5)cc4)CC3)cc2)c1=O` [POSACONAZOLE] showed an IC50 in the data set with Leishmania amazonensis [10] of 1600 nM.

As for `COc1ccc(-n2cc(-c3ccc(NC(=N)c4ccccn4)cc3OC(C)C)nn2)cc1`, the selectivity ratio in data set [1] turned out to be 5.5; in data set [2], 10.

Broadly, the IC50 is the concentration that gives 50% inhibition.
